Publication PMC5607115 (ACS chemical neuroscience, 2017)
Like-named read-outs stand apart in the source and are kept apart here.

Assays:
[1] = liver microsomal stability; assay type: in vitro ADME; conditions: Sprague-Dawley, rat, liver microsomes
Outline: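 Sprague-Dawley rat liver microsomes in PBS with compound (0.5 µL of 2 mM DMSO stock) were preincubated 5 min at 37 °C. NADPH (10 mM stock) was added, then 60 min at 37 °C. Quenched with ice-cold CH3CN, centrifuged, quantified by LC-MS/MS as % peak area 60 vs 0 min. At least triplicate; verapamil positive control.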

human mGlu3 = human mGlu3 (Homo sapiens, UniProt Q14832); assay: thallium flux GIRK functional assay, human mGlu3; assay type: cell-based; conditions: for selectivity for mGlu2 over mGlu3: thallium flux GIRK assays
human mGlu3, sequence (Q14832 23-879): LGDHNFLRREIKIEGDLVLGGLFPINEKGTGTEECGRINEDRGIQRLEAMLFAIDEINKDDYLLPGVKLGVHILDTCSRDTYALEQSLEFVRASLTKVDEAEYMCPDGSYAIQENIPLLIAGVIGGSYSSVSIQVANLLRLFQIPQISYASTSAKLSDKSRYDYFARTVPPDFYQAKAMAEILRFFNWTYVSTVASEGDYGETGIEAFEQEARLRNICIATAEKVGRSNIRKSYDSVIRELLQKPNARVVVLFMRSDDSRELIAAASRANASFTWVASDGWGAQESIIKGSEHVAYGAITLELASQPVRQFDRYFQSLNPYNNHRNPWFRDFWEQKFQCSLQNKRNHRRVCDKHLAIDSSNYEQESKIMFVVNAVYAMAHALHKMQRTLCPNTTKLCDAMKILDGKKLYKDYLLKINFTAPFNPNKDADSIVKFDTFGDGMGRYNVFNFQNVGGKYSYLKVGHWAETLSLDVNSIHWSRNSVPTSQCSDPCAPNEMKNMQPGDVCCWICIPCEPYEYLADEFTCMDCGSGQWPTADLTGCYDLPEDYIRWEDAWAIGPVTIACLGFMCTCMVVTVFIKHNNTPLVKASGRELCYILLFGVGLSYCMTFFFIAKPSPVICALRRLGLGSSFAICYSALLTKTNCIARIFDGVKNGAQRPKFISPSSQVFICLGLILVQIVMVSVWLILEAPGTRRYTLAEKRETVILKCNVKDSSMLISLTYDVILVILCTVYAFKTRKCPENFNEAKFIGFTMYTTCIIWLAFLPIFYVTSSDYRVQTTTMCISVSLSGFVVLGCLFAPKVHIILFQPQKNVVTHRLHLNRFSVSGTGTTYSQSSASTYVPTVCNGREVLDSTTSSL
Outline: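 HEK cells stably co-expressing GIRK and human mGlu3 (puromycin-selected polyclonal line) were plated overnight and loaded with FluoZin2-AM (330 nM final) for 1 h at RT. Compound (0.3% DMSO final) was preincubated ~1 h at RT, then thallium buffer with a full glutamate concentration-response was added. The 5–15 s fluorescence slope, normalised to vehicle and maximal agonist, was fitted to a four-parameter logistic equation.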

LogP, shake flask method = assay type: physicochemical; conditions: n-octanol/water
Outline: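 Test compound (50 µL of 20 µM DMSO stock) was mixed with mutually pre-saturated n-octanol and water (475 µL each), vortexed 1 min and shaken overnight at 37 °C. Each phase was quantified by LC-MS/MS, and LogP was taken as log of the octanol/water amount ratio. Run in triplicate.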

[2] = pH stability in buffer solutions; assay type: physicochemical; conditions: 60 min
Outline: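 A DMSO stock (0.25 µmol/mL) was diluted 50 µL into 950 µL of 20 mM buffer: phosphate pH 7.4, boric acid-KCl-NaOH pH 9.4, or sodium acetate-KCl-HCl pH 5.0. Samples were held 1 h at 37 °C, and unchanged compound was measured by reversed-phase HPLC (CH3CN/H2O + 0.1% TFA).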

human mGlu2 = human mGlu2 (Homo sapiens, UniProt Q14416); assay: thallium flux GIRK functional assay, human mGlu2; assay type: cell-based
human mGlu2, sequence (Q14416 19-872): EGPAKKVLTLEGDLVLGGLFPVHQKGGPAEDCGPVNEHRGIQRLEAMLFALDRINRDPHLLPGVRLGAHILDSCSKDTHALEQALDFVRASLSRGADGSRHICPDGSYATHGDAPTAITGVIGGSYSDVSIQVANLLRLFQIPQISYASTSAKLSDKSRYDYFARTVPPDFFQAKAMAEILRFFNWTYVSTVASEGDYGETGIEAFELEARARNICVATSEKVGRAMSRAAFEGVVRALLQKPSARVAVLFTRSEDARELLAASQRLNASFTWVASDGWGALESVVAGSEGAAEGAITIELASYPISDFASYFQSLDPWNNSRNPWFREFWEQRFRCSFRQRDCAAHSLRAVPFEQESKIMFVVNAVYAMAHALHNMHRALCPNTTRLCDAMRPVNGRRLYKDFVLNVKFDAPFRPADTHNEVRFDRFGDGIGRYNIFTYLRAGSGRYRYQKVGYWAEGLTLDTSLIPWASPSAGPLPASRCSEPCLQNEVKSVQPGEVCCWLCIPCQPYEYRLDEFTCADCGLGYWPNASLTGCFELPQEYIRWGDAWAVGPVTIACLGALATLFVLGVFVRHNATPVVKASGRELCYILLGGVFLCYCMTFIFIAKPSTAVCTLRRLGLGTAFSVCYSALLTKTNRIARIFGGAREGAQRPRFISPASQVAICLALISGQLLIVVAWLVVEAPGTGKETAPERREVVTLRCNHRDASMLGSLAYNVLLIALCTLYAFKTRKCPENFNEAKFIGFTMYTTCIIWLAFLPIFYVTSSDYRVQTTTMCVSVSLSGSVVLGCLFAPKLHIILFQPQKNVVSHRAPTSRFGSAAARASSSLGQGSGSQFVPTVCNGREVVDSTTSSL

major CNS targets = assay: GPCRome assays; assay type: cell-based; conditions: NIH PDSP
[3] = PET imaging in normal rat brain; assay type: in vivo, Sprague-Dawley rats; conditions: unlabeled QCA 1 mg/kg, self-blocking
other mGlu receptors = assay: activity towards other mGlu receptors; conditions: test concentration of 30 µM
[4] = cited from earlier work
mGlu2 [5] = target: mGlu2 (Rattus norvegicus, UniProt P31421); assay: in vitro autoradiography on rat brain sections; assay type: binding
mGlu2 (Rattus norvegicus, UniProt P31421), sequence (P31421 19-872): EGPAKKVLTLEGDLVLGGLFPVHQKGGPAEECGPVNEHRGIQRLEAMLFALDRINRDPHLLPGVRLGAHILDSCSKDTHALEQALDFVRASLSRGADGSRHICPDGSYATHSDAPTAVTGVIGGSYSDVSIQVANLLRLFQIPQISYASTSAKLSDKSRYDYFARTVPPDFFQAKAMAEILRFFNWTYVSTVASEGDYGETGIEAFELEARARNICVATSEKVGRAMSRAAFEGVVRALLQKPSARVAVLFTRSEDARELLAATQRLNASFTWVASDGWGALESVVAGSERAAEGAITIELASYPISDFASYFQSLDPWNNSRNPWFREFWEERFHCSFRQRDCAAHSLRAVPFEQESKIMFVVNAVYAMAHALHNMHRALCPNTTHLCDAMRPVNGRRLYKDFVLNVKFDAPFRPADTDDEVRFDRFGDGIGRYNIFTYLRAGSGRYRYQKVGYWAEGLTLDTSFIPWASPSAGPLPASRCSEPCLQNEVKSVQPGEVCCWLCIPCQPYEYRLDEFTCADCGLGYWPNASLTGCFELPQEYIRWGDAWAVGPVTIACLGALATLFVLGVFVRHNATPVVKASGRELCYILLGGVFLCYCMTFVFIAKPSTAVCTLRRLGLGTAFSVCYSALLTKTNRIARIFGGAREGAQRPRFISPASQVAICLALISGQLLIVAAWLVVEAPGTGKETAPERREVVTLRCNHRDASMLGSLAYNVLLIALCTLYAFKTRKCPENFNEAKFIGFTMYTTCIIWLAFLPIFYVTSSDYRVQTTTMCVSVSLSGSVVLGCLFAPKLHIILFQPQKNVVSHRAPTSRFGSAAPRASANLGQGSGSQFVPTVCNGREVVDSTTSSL

[6] = mice
[7] = rat
mGlu2 [8] = conditions: cited from earlier work

Compound | remaining at 1 h, 2 µM [1] | selectivity for mGlu2 over mGlu3 (human mGlu3) | logP (LogP, shake flask method) | pH stability, percent remaining of the parent molecule ([2]; pH 5.0, 37 °C) | pH stability, percent remaining of the parent molecule ([2]; pH 7.4, 37 °C) | pH stability, percent remaining of the parent molecule ([2]; pH 9.4, 37 °C) | IC50 (human mGlu2) | other results
NC(=O)c1cc(-c2ccc(OCCF)cc2F)c2ccc(CN3C(=O)CCC3=O)cc2n1 [FEQCA, 7-((2,5-dioxopyrrolidin-1-yl)methyl)-4-(2-fluoro-4-(2-fluoroethoxy)phenyl)quinoline-2-carboxamide] | 70.1% | excellent selectivity for mGlu2 over mGlu3 | 1.75 | 98.5% | 53.6% | 59.0% | 130 ± 10 nM | –
NC(=O)c1cc(-c2ccc(OCCCF)cc2F)c2ccc(CN3C(=O)CCC3=O)cc2n1 [FPQCA, 7-((2,5-dioxopyrrolidin-1-yl)methyl)-4-(2-fluoro-4-(3-fluoropropoxy)phenyl)quinoline-2-carboxamide] | 64.6% | excellent selectivity for mGlu2 over mGlu3 | 1.99 | 91.5% | 72.5% | 76.3% | 1080 ± 1300 nM | –
COc1ccc(-c2cc(C(N)=O)nc3cc(CN4C(=O)CCC4=O)ccc23)c(F)c1 [QCA, 7-((2,5-dioxopyrrolidin-1-yl)methyl)-4-(2-fluoro-4-methoxyphenyl)quinoline-2-carboxamide] | 64.4% | – | 1.27 | 97.9% | 50.9% | 46.7% | – | interaction with major CNS targets (major CNS targets): no significant interaction; effect on glutamate potency or glutamate maximal response (Schild analysis) (human mGlu3; mGlu3, 41 nM-30 µM QCA): no effect; effect of pretreatment on [11C]QCA brain uptake [3]: failed to show significant reduction of brain uptake; activity towards other mGlu receptors (other mGlu receptors): inactive
[11CH3]Oc1ccc(C2CCN(c3ccn(CC4CC4)c(=O)c3C#N)CC2)cc1 [[^11C]CMDC, 1-(cyclopropylmethyl)-4-(4-[^11C]methoxyphenyl)-piperidin-1-yl-2-oxo-1,2-dihydropyridine-3-carbonitrile] | – | – | – | – | – | – | – | peak brain uptake [4]: ca. 0.6 SUV
[11CH3]Oc1ccc(-c2cc(C(N)=O)nc3cc(CN4C(=O)CCC4=O)ccc23)c(F)c1 [[^11C]QCA, 7-((2,5-dioxopyrrolidin-1-yl)methyl)-4-(2-fluoro-4-[^11C]methoxyphenyl) quinoline-2-carboxamide] | – | – | – | – | – | – | – | in vitro specific binding to mGlu2 (mGlu2 [5]): moderate-to-high level of in vitro specific binding; uptake in heart, lungs, liver, pancreas, kidneys and small intestine ([6]; 1 min post injection): > 3 % ID/g; brain uptake, peak value ([6]; at 1 min post injection): 0.42 % ID/g; unchanged [11C]QCA in brain homogenates ([7]; 5 min post injection): 78%; unchanged [11C]QCA in plasma ([7]; 5 min post injection): 93%; unchanged [11C]QCA in brain homogenates ([7]; 20 min post injection): 41%; unchanged [11C]QCA in plasma ([7]; 20 min post injection): 88%; unchanged [11C]QCA in brain homogenates ([7]; 60 min post injection): 34%; unchanged [11C]QCA in plasma ([7]; 60 min post injection): 79%; peak brain uptake in whole brain (PgP/Bcrp; PgP/Bcrp knockout mice): ca. 0.8 SUV; increase of whole brain uptake in PgP/Bcrp knockout vs wild-type mice (PgP/Bcrp; calculated based on area under curve): 130%; peak brain uptake in whole brain (PgP/Bcrp; wild-type mice): ca. 0.3 SUV
[11CH3]Oc1c(F)ccc(F)c1C1CCN(c2ccn3c(CC4CC4)nnc3c2Cl)CC1 [compound 2] | – | – | – | – | – | – | – | mGlu2 selectivity over the other mGlu receptors (mGlu2 [8]): greater than 350 fold
